Screens as filed in PubChem.
PG9 binder = PG9 antibody binding by small molecule. AID 624416. actives 0.43% (n = 360,000). TR-FRET gp120-PG9 antibody binding. inhibition, % at 6.7 µM; in the data active = inhibition above about 8.5%
NR2E3 ag-1 = agonists of human NR2E3 nuclear receptor | Q9Y5X4 | CHO-S Gal4-NCOR/VP16-NR2E3 two-hybrid, luciferase | inhibition of corepressor binding, % at 3.98 µM | actives 0.35% (n = 360,000);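 active = inhibition above the mean of all tested compounds plus 3 SD, cut at about 70% in these data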;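 also: higher means lower luciferase signal from less NR2E3 corepressor binding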
Target sequence (Q9Y5X4 whole entry, looked up, the tested form may be a part): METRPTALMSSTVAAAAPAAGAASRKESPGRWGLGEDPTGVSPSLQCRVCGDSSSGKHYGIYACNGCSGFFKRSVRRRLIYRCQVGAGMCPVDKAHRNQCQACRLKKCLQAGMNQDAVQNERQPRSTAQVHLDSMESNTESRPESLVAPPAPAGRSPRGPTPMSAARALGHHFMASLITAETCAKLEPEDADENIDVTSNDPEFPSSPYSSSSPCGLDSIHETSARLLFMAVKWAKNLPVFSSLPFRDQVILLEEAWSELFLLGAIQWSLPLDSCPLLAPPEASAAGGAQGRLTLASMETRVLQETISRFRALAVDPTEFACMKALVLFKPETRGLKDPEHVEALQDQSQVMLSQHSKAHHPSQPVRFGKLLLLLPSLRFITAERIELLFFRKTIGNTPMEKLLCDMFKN
VLA-4 inh = inhibition in a human VLA-4 binding assay. P13612. VLA-4 expressing cells, ligand binding flow cytometry. inhibition, % (about 7 µM as worked out from the volumes in the protocol). actives 0.2% (n = 330,000). AID 2557; in the data active = inhibition above about 50%
NR2E3 ag-2 = NR2E3 (human) agonism | actives 0.12% (n = 320,000) | GST-NR2E3/biotin-RetCOR TR-FRET, 1536-well | Q9Y5X4 | inhibition of corepressor binding, % at 4.78 µM;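 active = percent inhibition above the cutoff of mean plus 3 SD of all tested compounds, set per screening campaign, cut at about 20% in these data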
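Test system – NR2E3–RetCOR corepressor complex · Quantity – NR2E3 fusion 1.35 nM · Buffer or medium – Tris pH 7.5 · Incubation – Compound–protein incubation for 5 h at 4 °C · Technique – TR-FRET, Eu(K)-anti-GST donor, streptavidin-D2 acceptor, ex 340, em 617/671 nm · Evaluation – percent inhibition of 671/617 nm emission ratio versus biotin and DMSO controls · Plate – 1536-well format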
Rev-erbA mod = Rev-erb alpha (human) modulation | AID 1259318 | actives 0.79% (n = 370,000) | activity, % at 10 µM | Rev-erbα–FITC-DNA binding, fluorescence polarization, 90 min;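 active = activity above about 14%, limit read from the data; passing the limit was not always enough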
PG9 bind confirm = confirmation of small molecules binding HIV-1 gp120 antibody PG9. TR-FRET PG9 antibody binding, biochemical. AID 651571. actives 90% (n = 1,500). shares compounds with PG9 binder. inhibition, % at 6.7 µM; in the data active = inhibition above about 9%
PGV04 Ab binding = PGV04 control antibody binding, counter-screen. shares compounds with PG9 binder. inhibition, % at 6.7 µM. actives 95% (n = 1,500). TR-FRET PGV04 antibody-gp120 binding, biochemical. AID 651604; in the data active = inhibition above about 9.5%
Large screens that a line does not name were inactive (follow-up assays come after a bar, where shown). Compounds with a hit are over-represented: about 1.6% of the library has one in this group of screens.

S=c1[nH]nc(-c2cccc(Br)c2)o1	PG9 binder 27.4 | PG9 bind confirm 27.6 | PGV04 Ab binding 39.2
COc1ccc(C2CC(=O)C(c3ccc(Br)cc3)=CN2Cc2ccccc2)cc1 (stereo not drawn)	none (no result: NR2E3 ag-1, VLA-4 inh, NR2E3 ag-2)
Cc1ccc2c(c1)C(CS(=O)(=O)NC1CCCC1)NC2 (stereo not drawn)	none (no result: PG9 binder, NR2E3 ag-1, VLA-4 inh, NR2E3 ag-2)
O=C(Nc1ccc(Cl)cc1Cl)O[C@@H]1CC[C@@]23CCCN2C(=O)CCC[C@H]3C1	none (no result: PG9 binder, NR2E3 ag-1, VLA-4 inh, NR2E3 ag-2)
CCOc1ccc(C2C(C#N)=C(N)SC(N)=C2C#N)c(OCC)c1	none
Cc1cccc2cc(CN(Cc3ccco3)C(=O)c3ccncc3)c(=O)[nH]c12	PG9 binder 9.3 | PG9 bind confirm inactive | PGV04 Ab binding 10
CCN1/C(=C/c2ccc3cc(C)ccc3[n+]2CC)Sc2ccc3sccc3c21	none (no result: PG9 binder, Rev-erbA mod)
Nc1c(N2CCCC2)cc(Cl)c2nonc12	none (no result: PG9 binder, Rev-erbA mod)
COc1ccc(-c2noc(=O)n2Cc2ccccc2F)cc1	none
O=C(O)c1ccc(N=NNc2cccc([N+](=O)[O-])c2)cc1	none
Cc1cccc2c(=O)n3c(cc12)-c1[nH]c2ccccc2c1CC3	none (no result: VLA-4 inh, NR2E3 ag-2)
O=C(Nc1cc(F)cc(F)c1)c1sc(Cl)nc1-c1ccccc1	PG9 binder 9.6 | PG9 bind confirm 14.1 | PGV04 Ab binding 41.9
COc1ccc(CCn2c(SCC(=O)Nc3cc(C)on3)nc3ccccc3c2=O)cc1OC	none
Cc1nn(C)cc1CN(C)C(=O)c1cc(-c2ccccc2)nc2ccc(Br)cc12	PG9 binder 13 | PG9 bind confirm 21 | PGV04 Ab binding 26
Cc1cc(N2C(=O)C(O)=C(C(=O)c3ccc(C)o3)C2c2cccc(Cl)c2)no1 (stereo not drawn)	PG9 binder 8.7 (no result: VLA-4 inh, NR2E3 ag-2) | PG9 bind confirm 17 | PGV04 Ab binding 24
CCC(C)(C)NC(=S)Nc1ccc(-c2nc3ccc(C)cc3s2)cc1	PG9 binder 11.3 | PG9 bind confirm 10.2 | PGV04 Ab binding 23.5
Cc1ccc(C(=O)Nc2nnc(COc3ccccc3)s2)cc1	PG9 binder 25 | PG9 bind confirm 34 | PGV04 Ab binding 39
COc1ccc(C(=O)NCCNc2nc3ccc(C)cc3cc2C#N)cc1	PG9 binder 45.1 | PG9 bind confirm 12.1 | PGV04 Ab binding 36.3
Cc1ccc(-c2cc(C(=O)NCc3cnn(C)c3)c3cc(Br)ccc3n2)cc1	PG9 binder 11 | PG9 bind confirm inactive | PGV04 Ab binding 58
O=S(=O)(c1ccc(Cl)cc1)N1CCN(c2ncccn2)CC1	PG9 binder 16 | PG9 bind confirm 26 | PGV04 Ab binding 32
Cc1cc(SCC(=O)NC2(C#N)CCCCC2)nc2c(C)cccc12	PG9 binder 22.9 | PG9 bind confirm 31.2 | PGV04 Ab binding 36.5
Cc1onc(-c2ccccc2Cl)c1C(=O)Nc1nnc(-c2ccc(F)cc2)s1	none
COc1ccc(-c2cc3nc(NCc4ccc(C)cc4C)n(C)c(=O)c3s2)cc1OC	PG9 binder 13.1 (no result: VLA-4 inh, NR2E3 ag-2) | PG9 bind confirm 12.9 | PGV04 Ab binding 20.4
CCN(CC)S(=O)(=O)c1ccc(C(=O)Nc2ccc(C(F)(F)F)n(C)c2=O)cc1	none
CCOc1ccc(C2C(C(=O)c3ccc(C)o3)=C(O)C(=O)N2Cc2cccnc2)cc1 (stereo not drawn)	PG9 binder 23 | PG9 bind confirm 35 | PGV04 Ab binding 41
Cc1csc2c(=O)sc(NC(=O)c3ccc(F)cc3)nc12	none
CC(=O)C1=C(c2ccccc2)OC(N)=C(C#N)C1c1ccccc1C (stereo not drawn)	none
O=S(=O)(NCCN1CCOCC1)c1ccc2ccccc2c1	none (no result: NR2E3 ag-2)
CCOC(=O)c1c(C)[nH]c(C(=O)COC(=O)c2ccc(F)c(S(=O)(=O)N3CCOCC3)c2)c1C	PG9 binder 17.3 | PG9 bind confirm 29.1 | PGV04 Ab binding 40.2
COC(=O)c1cc(Br)c(=O)n(-c2cc(C)on2)c1	PG9 binder 9.8 | PG9 bind confirm 20.6 | PGV04 Ab binding 26.3
